Blank lines part the entries; values can stand above or below the compound they belong to. Peptide text beside a SMILES is read from it. * marks the point of attachment. Dansyl = CN(C)c1cccc2c(S(=O)(=O)*)cccc12
How the values were obtained:
[1] = target: T1, Tiam2 PDZ domain (Mus musculus, UniProt Q6ZPF3); experiment: Equilibrium fluorescence anisotropy binding of dansylated peptides
T1 sequence (Q6ZPF3 908-997 limits assumed): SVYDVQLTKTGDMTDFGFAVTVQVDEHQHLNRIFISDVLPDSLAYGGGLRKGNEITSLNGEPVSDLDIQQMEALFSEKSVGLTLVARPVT
In short: (§1)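 Purified PDZ domains were titrated from a 1.5 mM stock into 1 μM N-terminally dansylated peptide at 25 °C in a stirred cuvette. Proteins were expressed in E. coli BL21(DE3), purified by Ni-chelate and size-exclusion chromatography, and His6-tag cleaved by TEV; Tiam2 is mouse residues 809–994; mutants made by site-directed mutagenesis. Anisotropy ex 340/em 550 nm, buffer-blank corrected. Kd from hyperbolic fit, mean of ≥3 independent runs; ΔG = RT ln Kd (298.15 K).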

[2] = target: Tiam1 PDZ L911M (Homo sapiens, UniProt Q13009, L911M); experiment: Fluorescence anisotropy binding, Tiam1 PDZ mutant; settings: Tiam1 PDZ L911M; fluorescence anisotropy, 25 °C
In short: as §1

[3] = target: Tiam1 PDZ K912E (Homo sapiens, UniProt Q13009, K912E); experiment: Fluorescence anisotropy binding, Tiam1 PDZ mutant; settings: Tiam1 PDZ K912E; fluorescence anisotropy, 25 °C
In short: as §1

[4] = target: Tiam1 PDZ L911M/K912E (Mus musculus, UniProt Q60610, L911M/K912E, species not given); experiment: Fluorescence anisotropy binding and double-mutant cycle, Tiam1 PDZ mutant; settings: Tiam1 PDZ L911M/K912E
In short: (§2)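 Wild-type, single- and double-mutant Tiam1 PDZ (E. coli-expressed, tag-cleaved) were each titrated into 1 μM dansylated peptide at 25 °C. Anisotropy read at ex 340/em 550 nm; Kd from hyperbolic fit, ≥3 independent runs. ΔG = RT ln Kd at 298.15 K. Coupling energy ΔΔΔGint = (ΔGWT − ΔGM1) − (ΔGM2 − ΔGDM), with errors propagated by standard methods.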

[5] = test system: Tiam1 PDZ L911M/K912E; experiment: as above; settings: ΔGb(mutant) − ΔGb(wild-type); L911M/K912E
In short: as §2

[6] = target: Tiam1 PDZ L915F (Homo sapiens, UniProt Q13009, L915F); experiment: Fluorescence anisotropy binding, Tiam1 PDZ mutant; settings: Tiam1 PDZ L915F; fluorescence anisotropy, 25 °C
In short: as §1

[7] = target: Tiam1 PDZ L920V (Homo sapiens, UniProt Q13009, L920V); experiment: Fluorescence anisotropy binding, Tiam1 PDZ mutant; settings: Tiam1 PDZ L920V; fluorescence anisotropy, 25 °C
In short: as §1

[8] = target: Tiam1 PDZ L915F/L920V (Mus musculus, UniProt Q60610, L915F/L920V, species not given); experiment: Fluorescence anisotropy binding and double-mutant cycle, Tiam1 PDZ mutant; settings: Tiam1 PDZ L915F/L920V
In short: as §2

[9] = test system: Tiam1 PDZ L915F/L920V; experiment: as above; settings: ΔGb(mutant) − ΔGb(wild-type); L915F/L920V
In short: as §2

[10] = target: Tiam1 PDZ QM (L911M/K912E/L915F/L920V) (Homo sapiens, UniProt Q13009, K912E/L911M/L915F/L920V); experiment: Fluorescence anisotropy binding, Tiam1 PDZ quadruple mutant
In short: as §1

[11] = test system: Tiam1 PDZ QM (L911M/K912E/L915F/L920V); experiment: as above
In short: as §1

[12] = target: Tiam1 PDZ domain (wild-type) (Homo sapiens, UniProt Q13009); experiment: Equilibrium fluorescence anisotropy binding of dansylated peptides
In short: as §1

Sequence of Tiam1 PDZ domain (wild-type) (Q13009 841-930 limits assumed): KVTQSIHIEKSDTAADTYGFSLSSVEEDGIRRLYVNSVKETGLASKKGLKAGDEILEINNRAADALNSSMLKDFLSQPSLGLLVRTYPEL
Sequence of Tiam1 PDZ L911M/K912E (Mus musculus, UniProt Q60610, L911M/K912E, species not given) (Q60610 2-1591 L911M/K912E): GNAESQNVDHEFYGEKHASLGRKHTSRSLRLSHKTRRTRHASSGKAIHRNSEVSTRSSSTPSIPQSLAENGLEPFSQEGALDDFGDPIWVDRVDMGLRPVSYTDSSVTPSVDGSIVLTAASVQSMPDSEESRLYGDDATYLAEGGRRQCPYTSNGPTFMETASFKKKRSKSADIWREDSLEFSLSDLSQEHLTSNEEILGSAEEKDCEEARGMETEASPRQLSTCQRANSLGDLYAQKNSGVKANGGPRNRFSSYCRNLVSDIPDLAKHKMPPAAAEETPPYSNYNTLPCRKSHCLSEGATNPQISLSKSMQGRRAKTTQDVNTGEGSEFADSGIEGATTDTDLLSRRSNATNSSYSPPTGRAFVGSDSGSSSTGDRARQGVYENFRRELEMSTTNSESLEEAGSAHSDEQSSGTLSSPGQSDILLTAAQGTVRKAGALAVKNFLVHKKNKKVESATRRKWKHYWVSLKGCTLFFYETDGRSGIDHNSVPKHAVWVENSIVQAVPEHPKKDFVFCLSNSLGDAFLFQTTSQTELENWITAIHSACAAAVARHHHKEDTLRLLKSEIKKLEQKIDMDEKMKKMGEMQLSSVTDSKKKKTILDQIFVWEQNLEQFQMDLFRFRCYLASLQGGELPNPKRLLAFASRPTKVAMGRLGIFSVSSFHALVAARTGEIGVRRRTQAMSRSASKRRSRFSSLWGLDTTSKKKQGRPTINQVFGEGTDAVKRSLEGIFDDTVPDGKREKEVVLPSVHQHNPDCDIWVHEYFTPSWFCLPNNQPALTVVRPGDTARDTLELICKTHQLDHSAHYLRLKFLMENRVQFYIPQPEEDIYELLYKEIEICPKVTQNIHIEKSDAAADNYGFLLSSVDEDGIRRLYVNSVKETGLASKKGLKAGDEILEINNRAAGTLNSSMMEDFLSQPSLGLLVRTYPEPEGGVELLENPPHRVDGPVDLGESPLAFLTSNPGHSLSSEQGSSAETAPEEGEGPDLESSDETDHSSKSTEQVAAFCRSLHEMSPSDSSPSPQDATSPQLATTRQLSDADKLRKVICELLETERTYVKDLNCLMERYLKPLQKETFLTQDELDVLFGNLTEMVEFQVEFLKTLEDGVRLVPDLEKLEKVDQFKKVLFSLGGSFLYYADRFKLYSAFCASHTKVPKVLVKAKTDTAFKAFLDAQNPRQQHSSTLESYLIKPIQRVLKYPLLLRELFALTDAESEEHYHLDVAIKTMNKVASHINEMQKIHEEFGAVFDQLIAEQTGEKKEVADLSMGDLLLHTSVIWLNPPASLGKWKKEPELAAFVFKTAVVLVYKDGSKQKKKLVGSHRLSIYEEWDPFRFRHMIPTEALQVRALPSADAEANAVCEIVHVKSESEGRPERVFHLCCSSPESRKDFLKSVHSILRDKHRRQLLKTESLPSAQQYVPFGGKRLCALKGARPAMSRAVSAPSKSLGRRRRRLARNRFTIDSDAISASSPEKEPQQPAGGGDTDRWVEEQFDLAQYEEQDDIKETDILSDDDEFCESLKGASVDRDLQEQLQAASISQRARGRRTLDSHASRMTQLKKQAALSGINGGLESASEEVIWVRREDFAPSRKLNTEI
Sequence of Tiam1 PDZ L915F/L920V (Mus musculus, UniProt Q60610, L915F/L920V, species not given) (Q60610 2-1591 L915F/L920V): as the sequence (Q60610 2-1591 L911M/K912E) above, with M910L, E911K, L914F, L919V counted along it
Sequence of Tiam1 PDZ QM (L911M/K912E/L915F/L920V) (Homo sapiens, UniProt Q13009, K912E/L911M/L915F/L920V) (Q13009 841-930 L911M/K912E/L915F/L920V limits assumed): as the sequence (Q13009 841-930 limits assumed) above, with L71M, K72E, L75F, L80V counted along it
Sequence of Tiam1 PDZ K912E (Q13009 841-930 K912E limits assumed): as the sequence (Q13009 841-930 limits assumed) above, with K72E counted along it
Sequence of Tiam1 PDZ L911M (Q13009 841-930 L911M limits assumed): as the sequence (Q13009 841-930 limits assumed) above, with L71M counted along it
Sequence of Tiam1 PDZ L920V (Q13009 841-930 L920V limits assumed): as the sequence (Q13009 841-930 limits assumed) above, with L80V counted along it
Sequence of Tiam1 PDZ L915F (Q13009 841-930 L915F limits assumed): as the sequence (Q13009 841-930 limits assumed) above, with L75F counted along it

Compound: CC(C)[C@H](NC(=O)[C@H](Cc1ccc(O)cc1)NC(=O)[C@@H](NC(=O)[C@H](CCCNC(=N)N)NC(=O)[C@H](CCCCN)NC(=O)[C@H](C)NC(=O)[C@H](C)NC(=O)[C@H](Cc1ccc(O)cc1)NS(=O)(=O)c1cccc2c(N(C)C)cccc12)[C@@H](C)O)C(=O)O [Tiam2 peptide 1 (Group I)] (Dansyl-YAAKRTYV-OH)
Kd [12]: > 250 µM | Kd [1]: 77.6 ± 2.4 µM

Compound: CC[C@H](C)[C@H](NC(=O)[C@H](CC(C)C)NC(=O)[C@H](C)NC(=O)[C@H](C)NC(=O)[C@H](Cc1ccc(O)cc1)NS(=O)(=O)c1cccc2c(N(C)C)cccc12)C(=O)N[C@@H](Cc1c[nH]cn1)C(=O)N[C@@H](CCCCN)C(=O)N[C@@H](Cc1ccccc1)C(=O)O [Tiam2 peptide 3 (Group II)] (Dansyl-YAALIHKF-OH)
Kd [12]: > 250 µM | Kd [1]: 28.7 ± 4.9 µM

Compound: C[C@H](NC(=O)[C@H](CCCNC(=N)N)NC(=O)[C@H](Cc1ccc(O)cc1)NC(=O)[C@H](CCCNC(=N)N)NC(=O)[C@H](Cc1ccc(O)cc1)NC(=O)[C@H](C)NC(=O)[C@H](C)NC(=O)[C@H](Cc1ccc(O)cc1)NS(=O)(=O)c1cccc2c(N(C)C)cccc12)C(=O)O [Tiam1 peptide 1 (Group I)] (Dansyl-YAAYRYRA-OH)
Kd [12]: > 250 µM | Kd [1]: 22.5 ± 1.1 µM

Stronger by Kd [1], values ahead:

Kd [1]: 5 ± 0.2 µM | Kd [2]: bound very weakly | Kd [3]: bound very weakly | ΔGb [4]: -4.90 ± 0.30 kcal/mol | Kd ([4]; fluorescence anisotropy, 25 °C): 270 ± 150 µM | ΔΔGb [5]: -1.30 ± 0.30 kcal/mol | ΔGb [8]: -5.15 ± 0.07 kcal/mol | Kd ([8]; fluorescence anisotropy, 25 °C): 166 ± 12 µM | ΔΔGb [9]: -1.58 ± 0.10 kcal/mol | Kd [10]: 46 ± 2 µM | ΔGb ([10]; Tiam1 PDZ QM): -5.91 ± 0.04 kcal/mol | fold higher Kd than Tiam2 PDZ domain ([11]; QM vs Tiam2 PDZ): 9 fold | ΔΔGb ([11]; ΔGb(mutant) − ΔGb(wild-type), QM): -2.30 ± 0.10 kcal/mol
Compound: CC(C)[C@H](NC(=O)[C@H](Cc1ccc(O)cc1)NC(=O)[C@H](Cc1ccc(O)cc1)NC(=O)[C@H](CCC(=O)O)NC(=O)[C@H](CCCCN)NC(=O)[C@H](CC(=O)O)NC(=O)[C@H](CCCCN)NC(=O)[C@H](CC(N)=O)NS(=O)(=O)c1cccc2c(N(C)C)cccc12)C(=O)O [Neurexin1] (Dansyl-NKDKEYYV-OH)
Kd [6]: too weak to allow for reliable measurement | Kd [7]: too weak to allow for reliable measurement

Kd [12]: > 250 µM | Kd [1]: 9.9 ± 2.2 µM
Compound: C[C@H](NC(=O)[C@H](C)NC(=O)[C@H](Cc1ccc(O)cc1)NS(=O)(=O)c1cccc2c(N(C)C)cccc12)C(=O)NCC(=O)N[C@@H](CCCNC(=N)N)C(=O)N[C@@H](CCCCN)C(=O)N[C@@H](Cc1c[nH]cn1)C(=O)N[C@@H](Cc1ccccc1)C(=O)O [Tiam2 peptide 2 (Group II)] (Dansyl-YAAGRKHF-OH)

From paper PMC3059893 (Biochemistry, 2011)
